Measured values: article PMC8851455 (ACS Omega, 2022)
Entries after “also recorded” stand apart in the source; their conditions may differ. Like-named read-outs stand apart in the source and are kept apart here.

Assays:
ERα = settings: competing with E2; cited from earlier work
MCF-7 cells [1] = assay: MCF-7 cell proliferation assay; format: cell-based, human
Summary of the method: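 MCF-7 cells exposed to test compound or E2 at six concentrations from 10–12 to 10–7 M in EA-free medium. Proliferation read as MTT product absorbance at 570 nm. Three independent trials, each in triplicate. % RME2 = 100 × (OD test − OD VC)/(max OD E2 − OD VC). EC50 from curve fitting. EEF = EC50 of E2/EC50 of sample. One-way ANOVA with Dunnett's test versus E2 at each concentration.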

S. typhimurium = settings: incorporation or preincubation Ames assays, 10–3333 μg/plate; cited from earlier work
MCF-7 cells [2] = settings: proliferative activity at 10^–7 to 10^–5 M; cited from earlier work
chicken embryo = assay: Chicken embryonic assay; format: in vivo; settings: egg injection, day 18
[3] = tested on: S. typhimurium tester strains (TA98, TA100, and TA102); assay: Ames test, overall over three strains; format: cell-based, Salmonella typhimurium
S. typhimurium TA98 = assay: Ames test, strain TA98; format: cell-based, Salmonella typhimurium; settings: TA98 +S9
[4] = TA102 +S9, 5 × 10^–2 pmol/plate
[5] = TA102 +S9, 5 × 10^–3 pmol/plate
[6] = TA102 +S9, 5 × 10^–4 pmol/plate
[7] = TA102 +S9, 5 × 10^–5 pmol/plate
[8] = TA102 -S9, 5 × 10^–2 pmol/plate
[9] = TA102 -S9, 5 × 10^–3 pmol/plate
[10] = TA102 -S9, 5 × 10^–4 pmol/plate
[11] = TA102 -S9, 5 × 10^–5 pmol/plate
[12] = higher dose (0.5 mM: 450–500 μg/kg; E2 0.1 mM: 91 μg/kg)
[13] = lower dose (0.05 mM: 45–50 μg/kg; E2 0.01 mM: 9.1 μg/kg)

Structure (SMILES): O=c1c(-c2ccc(O)cc2)coc2cc(O)cc(O)c12 [genistein]
- MI (S. typhimurium TA102; TA102 +S9, 0.5 pmol/plate): 1.1
- number of revertants/plate (M ± SD) (S. typhimurium TA102; TA102 +S9, 0.5 pmol/plate): 336 ± 17 revertants/plate
- MI (S. typhimurium TA102; TA102 +S9, 5 pmol/plate): 1.0
- number of revertants/plate (M ± SD) (S. typhimurium TA102; TA102 +S9, 5 pmol/plate): 299 ± 4 revertants/plate
- MI (S. typhimurium TA102; TA102 +S9, 50 pmol/plate): 1.1
- number of revertants/plate (M ± SD) (S. typhimurium TA102; TA102 +S9, 50 pmol/plate): 324 ± 28 revertants/plate
- MI (S. typhimurium TA102; [4]): 1.0
- number of revertants/plate (M ± SD) (S. typhimurium TA102; [4]): 311 ± 18 revertants/plate
- MI (S. typhimurium TA102; [5]): 1.0
- number of revertants/plate (M ± SD) (S. typhimurium TA102; [5]): 312 ± 13 revertants/plate
- MI (S. typhimurium TA102; [6]): 0.9
- number of revertants/plate (M ± SD) (S. typhimurium TA102; [6]): 285 ± 10 revertants/plate
- MI (S. typhimurium TA102; [7]): 0.9
- number of revertants/plate (M ± SD) (S. typhimurium TA102; [7]): 290 ± 4 revertants/plate
- MI (S. typhimurium TA102; TA102 -S9, 0.5 pmol/plate): 1.0
- number of revertants/plate (M ± SD) (S. typhimurium TA102; TA102 -S9, 0.5 pmol/plate): 247 ± 18 revertants/plate
- MI (S. typhimurium TA102; TA102 -S9, 5 pmol/plate): 0.9
- number of revertants/plate (M ± SD) (S. typhimurium TA102; TA102 -S9, 5 pmol/plate): 240 ± 8 revertants/plate
- MI (S. typhimurium TA102; TA102 -S9, 50 pmol/plate): 0.8
- number of revertants/plate (M ± SD) (S. typhimurium TA102; TA102 -S9, 50 pmol/plate): 215 ± 27 revertants/plate
- MI (S. typhimurium TA102; [8]): 0.9
- number of revertants/plate (M ± SD) (S. typhimurium TA102; [8]): 222 ± 30 revertants/plate
- MI (S. typhimurium TA102; [9]): 0.8
- number of revertants/plate (M ± SD) (S. typhimurium TA102; [9]): 198 ± 8 revertants/plate
- MI (S. typhimurium TA102; [10]): 0.8
- number of revertants/plate (M ± SD) (S. typhimurium TA102; [10]): 196 ± 20 revertants/plate
- MI (S. typhimurium TA102; [11]): 0.8
- number of revertants/plate (M ± SD) (S. typhimurium TA102; [11]): 207 ± 5 revertants/plate
- binding affinity for ERα (ERα): 4%
- EEF (estradiol equivalent factor) (MCF-7 cells [1]; EC50 of E2 divided by that of the test compound): 0.08
- EC50 (MCF-7 cells [1]; Homo sapiens, MCF7): 0.12 nM
- max % RME2 (MCF-7 cells [1]; highest % RME2 (relative maximum % E2) in test range 10^–12–10^–7 M): 48%
- mutagenic activity in Ames assays (S. typhimurium): No mutagenic activity
- concentration of maximum proliferative activity in MCF-7 cells (MCF-7 cells [2]): 10^–6 M
- LSI (liver somatic index) (chicken embryo; [12]): 2.12 ± 0.14%
- malformation rate (chicken embryo; [12]): 0.0%
- mortality rate (chicken embryo; [12]): 50%
- number of dead chicken embryo (chicken embryo; [12]): 5
- number of malformation chicken embryo (chicken embryo; [12]): 0
- weights: embryo (chicken embryo; [12]): 23.88 ± 2.02 g
- weights: heart (chicken embryo; [12]): 0.20 ± 0.03 g
- weights: liver (chicken embryo; [12]): 0.50 ± 0.09 g
- LSI (liver somatic index) (chicken embryo; [13]): 2.05 ± 0.44%
- REEW (ratio of embryo to egg weight) (chicken embryo; [13]): 0.41 ± 0.049
- malformation rate (chicken embryo; [13]): 0.0%
- mortality rate (chicken embryo; [13]): 40.0%
- number of dead chicken embryo (chicken embryo; [13]): 4
- number of malformation chicken embryo (chicken embryo; [13]): 0
- weights: embryo (chicken embryo; [13]): 21.96 ± 0.73 g
- weights: heart (chicken embryo; [13]): 0.17 ± 0.01 g
- weights: liver (chicken embryo; [13]): 0.46 ± 0.10 g
- Ames test outcome (signs of mutagenicity) ([3]; 5 × 10^–5 to 50 pmol/plate, with or without S9): did not significantly increase numbers at any strains and test concentrations; also recorded: did not demonstrate such a sign
- max MI value ([3]; highest MI from test range 5 × 10^–5 to 50 pmol/plate): 1.2
- MI (S. typhimurium TA98; 0.5 pmol/plate): 1.1
- number of revertants/plate (M ± SD) (S. typhimurium TA98; 0.5 pmol/plate): 26 ± 13 revertants/plate
- MI (S. typhimurium TA98; 5 pmol/plate): 1.0
